# Screening data: PubChem, several laboratories
# ABCB6 inh 2: human ABCB6 transporter inhibition. Q9NP58. K562-ABCB6 porphyrin accumulation, flow cytometry, 1 h; active compounds read low. fluorescence ratio to DMSO, % at 10 µM. 360,000 tested, 0.19% active;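 active = fluorescence ratio to DMSO below 75%, the collection mean minus 3 SD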;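 also: signal is porphyrin accumulated inside mitochondria; 100% equals median channel fluorescence of DMSO control wells; lower ratio means ABCB6 inhibition with less porphyrin fluorescence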
# SR-BI DiI inh: blocks mouse SR-BI lipid uptake from DiI-HDL; Q61009; ldlA[mSR-BI] CHO cells, DiI-HDL uptake fluorescence, 3 h; 320,000 tested, 0.96% active; inhibition, % at 12.5 µM;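 active = mean replicate inhibition of at least 70% and a set share of replicates each scoring 70 or more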;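 also: 0% = median of neutral control wells and 100% = median of positive control wells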
# SR-BI uptake up: SR-BI HDL lipid transfer activation | CHO ldlA[mSR-BI] cells, DiI-HDL uptake fluorescence, 3 h; 100 = double the neutral-control signal | activation, % at 12.5 µM | 320,000 tested, 0.096% active;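 active = mean replicate activation of at least 60% and every replicate at or above 60%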;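 also: 0% = median plate neutral-control signal and 100% = twice that signal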
#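 system = CHO ldlA[mSR-BI] cells, LDL receptor-null, SR-BI overexpressing | medium = Ham's F12 with 0.5% BSA, HEPES 25 mM, pH 7.4 | probe or stimulus = DiI-HDL 10 µg/mL | compound dosing = single-point compound dose | incubation = compound exposure 3 h, 37 °C | technique = DiI fluorescence, bottom read | read-out = cell-associated DiI fluorescence as measure of HDL uptake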
# AHR act: activators of human aryl hydrocarbon receptor; activation, % at 5 µM; 320,000 tested, 2.5% active; AHR-responsive luciferase reporter cells, luminescence; in the data active = activation above about 47%;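 also: 0% = vehicle wells and 100% = reference agonist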
# Target sequence (P35869 whole entry, looked up): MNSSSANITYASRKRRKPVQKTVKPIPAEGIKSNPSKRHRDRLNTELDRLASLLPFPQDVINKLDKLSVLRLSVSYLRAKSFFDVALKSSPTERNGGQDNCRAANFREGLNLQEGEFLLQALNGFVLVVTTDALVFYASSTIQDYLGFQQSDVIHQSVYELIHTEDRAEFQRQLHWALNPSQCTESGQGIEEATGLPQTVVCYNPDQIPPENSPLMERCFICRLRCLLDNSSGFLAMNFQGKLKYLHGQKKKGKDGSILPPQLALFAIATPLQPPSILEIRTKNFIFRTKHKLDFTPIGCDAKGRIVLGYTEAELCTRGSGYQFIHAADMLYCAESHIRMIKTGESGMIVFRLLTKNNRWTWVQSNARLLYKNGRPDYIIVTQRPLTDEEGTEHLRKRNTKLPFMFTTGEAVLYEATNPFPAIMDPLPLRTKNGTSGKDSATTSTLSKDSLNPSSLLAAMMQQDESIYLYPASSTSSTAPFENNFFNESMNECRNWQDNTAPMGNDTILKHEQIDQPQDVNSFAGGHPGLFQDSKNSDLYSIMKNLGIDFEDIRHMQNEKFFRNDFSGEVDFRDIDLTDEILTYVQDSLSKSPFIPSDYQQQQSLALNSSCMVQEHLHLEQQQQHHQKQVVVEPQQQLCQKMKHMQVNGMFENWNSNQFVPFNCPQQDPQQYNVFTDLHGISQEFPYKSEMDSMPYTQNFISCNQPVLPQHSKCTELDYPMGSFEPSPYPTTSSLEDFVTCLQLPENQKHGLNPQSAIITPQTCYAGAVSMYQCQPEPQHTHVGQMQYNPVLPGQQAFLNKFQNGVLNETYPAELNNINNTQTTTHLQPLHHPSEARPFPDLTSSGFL
# FXN GAA850 act: frataxin GAA850 promoter activation | HEK293 lucGAA850 FXN promoter luciferase reporter, 24 h; percent of 10 µM SAHA response | activation, % at 6 µM | 360,000 tested, 0.56% active;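 active = activation above the average of all compounds screened plus 3 SD, cutoff fixed separately per campaign, cut at about 7.5% in these data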;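 also: 0% = DMSO wells and 100% = 10 µM SAHA wells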
# HIF act: HIF pathway transcriptional activation; U2OS HRE-luciferase reporter, luminescence; normalized: DMSO 0%, desferrioxamine 100%; activation, % at 7.5 µM (by protocol); 300,000 tested, 0.32% active;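 active = mean activation of at least 10% of the iron chelator positive control signal, with at least half of replicates also reaching 10%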
# ABCB6 inh CP1: blocks the human ABCB6 transporter | shares compounds with ABCB6 inh 2 | K562-ABCB6 porphyrin accumulation, flow cytometry, 1 h; active compounds read low | ratio response (% of DMSO), % at 10 µM | 700 tested, under 10 active | AID 602430;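 active = repeat-averaged ratio response below 75% of DMSO, the collection mean minus 3 SD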;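 also: median porphyrin fluorescence at 575 nm with 488 nm excitation from mitochondria; lower ratio means less porphyrin signal so ABCB6 inhibition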
# The depositor's hits bear a star; . = not tested or not shown. A selection: hits, their analogues and other compounds. The true share with any hit is near 3.9%.
SMILES,ABCB6 inh 2,SR-BI DiI inh,SR-BI uptake up,AHR act,FXN GAA850 act,HIF act,ABCB6 inh CP1
O=C(NCc1ccccc1Cl)c1ccc2ccccc2n1,99,-9,9,20,6,2,.
Cc1nn2c(-c3cccc(NC(=O)c4ccco4)c3)nnc2c2ccccc12,96,-2,2,41,1,0,.
O=[N+]([O-])c1ccc(/C=N/Nc2nc(N3CCCCC3)nc(N3CCCCC3)n2)cc1,102,8,-8,2,0,0,.
COC(C(=O)Nc1ccc(NC(=O)C(OC)c2ccccc2)cc1)c1ccccc1 (centres undefined),99,-10,10,0,1,0,.
CCC(C)NC(=O)CCc1nnc2ccc(N3CCC(C)CC3)nn12 (centres undefined),61*,-11,11,3,1,-2,99
CCOC(=O)C1CCN(S(=O)(=O)c2ccc(Cl)s2)CC1,68*,-9,9,-1,1,0,99
Cn1c(CN2CCN(C(=O)c3ccccc3)CC2)nc2cc([N+](=O)[O-])ccc21,70*,1,-1,5,0,0,95
CCN(CC)C(=O)Cn1cnc2sc(C(=O)Nc3cc(OC)c(OC)c(OC)c3)c(C)c2c1=O,97,13,-13,-1,-2,.,102
COc1ccc([N+](=O)[O-])cc1NC(=S)NC(NC(=O)Cc1ccc(OC)c(OC)c1)C(Cl)(Cl)Cl (centres undefined),92,62,-62,11,-10,-1,.
Cc1ccc(S(=O)(=O)Cn2cnnn2)cc1,60*,-13,13,27,0,0,100
CC(C)N(Cc1nc(COc2ccccc2)no1)Cc1nccn1C,100,.,.,9,3,0,.
CCCCCCCC(=O)N/N=C/c1ccco1,101,-5,5,10,-1,0,.
Nc1nc(SCc2c(F)cccc2Cl)[nH]c(=O)c1-c1ccccc1,50*,-17,17,-11,5,0,98
CC(=O)Nc1ccc(NC(=O)[C@H](C)NC(=O)c2ccco2)cc1,64*,.,.,0,2,0,98
COc1ccc(NC2=NCC(=O)N2c2ccccc2F)cc1,93,-24,24,0,-2,2,.
Cc1cc(N2C(=O)CC(Cc3ccccc3)C2=O)no1 (centres undefined),72*,-29,29,-1,-1,0,101
COc1ccc(-c2nc(-c3ccccn3)no2)cc1,77,10,-10,-14,-13,-4,.
CN(C)S(=O)(=O)c1cccc(NC(=O)COC(=O)CCSc2ccc(Cl)cc2)c1,71*,-10,10,2,-2,0,101
O=C(O)C(Cc1ccc(Cl)cc1)NS(=O)(=O)c1ccc(Cl)cc1 (centres undefined),49*,8,-8,3,-1,-5,102
Cc1sc2nc(SCC(=O)NCc3cccs3)[nH]c(=O)c2c1C,102,-1,1,21,2,-1,.
O=C(Nc1ccc(F)cc1)c1nc(S(=O)(=O)Cc2ccccc2)ncc1Cl,46*,-22,22,18,6,-5,93
O=C(Nc1cccc(Oc2ccccc2)c1)C1Cc2c(-c3ccco3)ccnc2O1 (centres undefined),69*,.,.,.,2,.,97
COc1ccc(/C=C2/C(=O)OCc3cc(OC)c(OC)cc32)cc1,65*,.,.,-2,-4,0,97
O=c1cc(CSc2nnnn2-c2ccccc2)nc2nc[nH]n12,64*,-36,36,3,4,1,98
CCOc1ccc(C(=O)CCC(=O)Nc2cc(C)ccn2)cc1,74*,-16,16,0,2,1,104
